In ChEMBL document CHEMBL1148736, “N-Acylthiadiazolines, a new class of liver X receptor agonists with selectivity for LXRbeta” (J Med Chem, 2007):
The source made the active and inactive calls. The rule behind the calls is not given here.

Columns and labels:
[1] = AUC in C57BL/6 mouse at 5 mg/kg, iv; type: ADME, organism-based; set-up: dose 5 mg/kg, route intravenous; conditions: plasma
How it was run: (§1)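 Mouse PK study, IV and PO; compound formulated at 2.5 mg/mL in PEG300/Tween 80 (4:1). IV dose 5 mpk (AUC, Cmax, clearance, Vss); oral dose 20 mpk (AUC, Cmax, bioavailability, t1/2).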

HepG2 = test: Increase in FAS gene expression in HepG2 cells at 1 uM relative to GW-3965; type: functional, Homo sapiens
THP-1 = test: Increase in ABCA1 gene expression in THP1 cells at 10 uM relative to GW-3965; type: functional, Homo sapiens
How it was run: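 THP-1 cells differentiated with 40 ng/mL PMA for 1 day, then switched to RPMI with 2% lipoprotein-deficient FBS. Compound added 6 h later at 1 or 10 µM in DMSO, incubated 24 h. ABCA1 mRNA by one-step TaqMan qRT-PCR, triplicate, multiplexed with 36B4; fold induction vs DMSO, expressed relative to reference dual agonist.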

Macrophage = test: Induction of ABCA1 gene expression in LXRalpha and LXRbeta deficient mouse macrophages; type: functional, cell-based
How it was run: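 Thioglycollate-elicited peritoneal macrophages from LXR-null mice, plated 24 h. Treated as for THP-1 without PMA: 2% lipoprotein-deficient serum medium, compound in DMSO for 24 h. ABCA1 mRNA by TaqMan qRT-PCR with 36B4 control, fold vs DMSO. Two concentrations used.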

[2] = target: T1, Oxysterols receptor LXR-alpha (Homo sapiens) (UniProt Q13133); test: Agonist activity at GAL-linked human LXRalpha expressed in THP1 cells assessed as stimulation of co-activator recruitment by FRET assay relative to GW-3965; type: functional
T1 sequence (whole entry): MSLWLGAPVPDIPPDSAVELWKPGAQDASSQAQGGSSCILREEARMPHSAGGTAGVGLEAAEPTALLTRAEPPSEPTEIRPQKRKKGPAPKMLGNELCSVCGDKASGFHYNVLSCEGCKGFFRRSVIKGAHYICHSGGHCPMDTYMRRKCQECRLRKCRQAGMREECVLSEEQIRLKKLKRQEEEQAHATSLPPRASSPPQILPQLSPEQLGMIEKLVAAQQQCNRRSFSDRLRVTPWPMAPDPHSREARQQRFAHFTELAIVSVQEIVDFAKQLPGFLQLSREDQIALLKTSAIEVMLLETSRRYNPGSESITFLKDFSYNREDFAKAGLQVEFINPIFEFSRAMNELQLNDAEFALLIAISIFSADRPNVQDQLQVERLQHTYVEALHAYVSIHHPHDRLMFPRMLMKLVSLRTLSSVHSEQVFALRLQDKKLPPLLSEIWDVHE
How it was run: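 Cell-free TR-FRET coactivator recruitment: 20 nM His-tagged hLXRα or hLXRβ, 300 nM biotinylated SRC-1 peptide, Eu-anti-His antibody, APC-streptavidin. 12-point curves from 20 µM; 1 h at 37 °C. Duplicate. %E = maximal coactivator recruitment relative to reference dual agonist in same experiment.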

[3] = Cmax in C57BL/6 mouse at 5 mg/kg, iv; type: ADME, organism-based; set-up: dose 5 mg/kg, route intravenous; conditions: in vivo; how it was run: as §1
[4] = target: T2, Nuclear receptor subfamily 1 group I member 2 (Homo sapiens, UniProt O75469); test: Activity at PXR by cell based assay; type: functional
T2 sequence (O75469 whole entry): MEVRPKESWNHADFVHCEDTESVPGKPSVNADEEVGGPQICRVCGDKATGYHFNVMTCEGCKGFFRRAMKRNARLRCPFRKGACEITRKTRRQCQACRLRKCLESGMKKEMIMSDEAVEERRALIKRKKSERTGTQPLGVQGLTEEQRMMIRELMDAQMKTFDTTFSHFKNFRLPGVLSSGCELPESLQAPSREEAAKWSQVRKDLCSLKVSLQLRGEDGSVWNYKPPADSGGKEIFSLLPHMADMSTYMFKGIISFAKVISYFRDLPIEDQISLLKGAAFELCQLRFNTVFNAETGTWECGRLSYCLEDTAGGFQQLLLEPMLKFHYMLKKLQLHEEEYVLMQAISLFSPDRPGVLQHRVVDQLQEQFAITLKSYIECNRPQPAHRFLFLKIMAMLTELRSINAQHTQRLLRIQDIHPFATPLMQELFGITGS

[5] = target: T3, Vitamin D3 receptor (Homo sapiens) (UniProt P11473); test: Activity at VDR by cell based assay; type: functional
T3 sequence (whole entry): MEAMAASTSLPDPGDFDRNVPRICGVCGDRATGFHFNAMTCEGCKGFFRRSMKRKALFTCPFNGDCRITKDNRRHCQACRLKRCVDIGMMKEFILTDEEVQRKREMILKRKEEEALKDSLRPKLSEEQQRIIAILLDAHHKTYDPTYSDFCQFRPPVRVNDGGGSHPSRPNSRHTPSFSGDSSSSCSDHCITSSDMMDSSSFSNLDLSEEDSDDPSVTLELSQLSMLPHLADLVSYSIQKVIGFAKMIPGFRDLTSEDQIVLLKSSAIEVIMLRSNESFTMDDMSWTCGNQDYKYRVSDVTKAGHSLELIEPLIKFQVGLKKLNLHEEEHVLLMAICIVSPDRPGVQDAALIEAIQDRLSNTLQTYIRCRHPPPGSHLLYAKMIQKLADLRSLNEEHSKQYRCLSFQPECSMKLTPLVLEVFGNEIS

[6] = Volume of distribution at steady state in C57BL/6 mouse at 5 mg/kg, iv; type: ADME, organism-based; set-up: dose 5 mg/kg, route intravenous; conditions: in vivo, read-out: Vss; how it was run: as §1
[7] = target: T4, Oxysterols receptor LXR-beta (Homo sapiens, UniProt P55055); test: Activity at human LXRbeta by Gal4 transactivation assay
T4 sequence (P55055 whole entry): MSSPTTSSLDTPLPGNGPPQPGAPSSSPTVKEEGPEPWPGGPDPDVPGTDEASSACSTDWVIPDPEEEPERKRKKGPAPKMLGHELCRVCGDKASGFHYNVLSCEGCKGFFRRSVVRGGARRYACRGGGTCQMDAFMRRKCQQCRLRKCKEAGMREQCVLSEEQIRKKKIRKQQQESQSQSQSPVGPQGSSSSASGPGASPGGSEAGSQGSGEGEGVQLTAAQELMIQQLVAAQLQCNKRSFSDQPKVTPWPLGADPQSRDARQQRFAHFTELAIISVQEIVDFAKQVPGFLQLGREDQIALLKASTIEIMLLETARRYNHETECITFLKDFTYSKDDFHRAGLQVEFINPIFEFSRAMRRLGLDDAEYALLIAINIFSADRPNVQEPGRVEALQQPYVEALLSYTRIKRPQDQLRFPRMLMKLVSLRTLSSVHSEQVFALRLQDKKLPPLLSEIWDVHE
How it was run: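 GAL4 DBD fused to hLXRα or hLXRβ LBD in pcDNA3, co-transfected into HepG2 with luciferase reporter. Cells in DMEM with 10% lipoprotein-deficient FBS, 7.5 µM lovastatin, 100 µM mevalonic acid. Ligand added 24 h post-transfection as 11-point curves from 10 µM; luciferase read after 16 h. Run in quadruplicate. %E = max fold induction vs max fold induction of reference dual agonist in same experiment.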

Hepatocyte = test: Induction on FAS gene expression in human primary hepatocytes at 1 uM; type: functional, cell-based
How it was run: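 Primary human hepatocytes treated with 1 µM compound; FAS mRNA measured by TaqMan-based qRT-PCR.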

[8] = Cmax in C57BL/6 mouse at 20 mg/kg, po; type: ADME, organism-based; set-up: dose 20 mg/kg, route oral; conditions: in vivo; how it was run: as §1

- AUC [1]: 7140 ng·h/mL
- Efficacy [2]: 42%
- Cmax [3]: 20.4 µM
- Activity [4]: Not Active
- Activity [5]: inactive
- Vd [6]: 1.65 L/kg
- EC50 [7]: 98 nM
- Cmax [8]: 4.9 µM
Compound: COc1cccc(C2SC(c3ccc(Cl)cc3)=NN2C(=O)c2c(F)cc(F)cc2F)c1OC (racemic)
- Activity (HepG2): 10%
- Activity (THP-1): 59%
- Activity (Macrophage): inactive
- Activity (Hepatocyte): inactive
